# Screening data as filed in PubChem.
# A selection: hits, their analogues and other compounds. The true share with any hit is near 2.1%.
# RTF Ca sens act: cardiac RTF calcium sensitization | P19429+P45379 | IANBD-labeled TnC RTF fluorescence at EC20 calcium; 0% EC20 calcium, 100% full calcium | activation, % at 7.2 µM | 0.24% of 340,000 active | AID 493008;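 active = activation above the mean over all tested compounds plus 3 SD, cut at about 30% in these data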;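 also: rise in fluorescence read as greater calcium sensitivity of cardiac thin filaments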
# RTF Ca sens inh: cardiac RTF calcium desensitization; IANBD-labeled cardiac RTF, Ca2+ fluorescence; inhibition, % at 7.15 µM; 0.12% of 340,000 active;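 active = inhibition above the mean inhibition of all tested compounds plus 3 SD, cut at about 17% in these data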;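 also: assay run at fixed EC70 calcium of 1.6 mM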
# ARNT TACC3 PPI: ARNT/TACC3 interaction disruption. Q9Y6A5. AlphaScreen His-ARNT PAS-B/GST-TACC3 binding, luminescence; TACC3 fragment carries E629A point mutation. inhibition, % at 9.99 µM. 0.66% of 390,000 active. AID 623870;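 active = mean inhibition of replicates at least 50% and at least half of replicates each reaching 50%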;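 also: 0% = complete ARNT plus TACC3 wells and 100% = ARNT alone without TACC3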
# UCH37 inh: inhibitors of human deubiquitinating enzyme UCH37; Q9Y5K5; purified proteasome/UCH37, Ub-AMC cleavage fluorescence; inhibition, % (concentration not given with the values); 0.33% of 330,000 active; AID 588478;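 active = mean inhibition over replicate wells above about 20%, limit read from the data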;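 also: 0% = compound-free wells with enzyme and 100% = wells lacking proteasome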
# Target sequence (Q9Y5K5 whole entry, looked up): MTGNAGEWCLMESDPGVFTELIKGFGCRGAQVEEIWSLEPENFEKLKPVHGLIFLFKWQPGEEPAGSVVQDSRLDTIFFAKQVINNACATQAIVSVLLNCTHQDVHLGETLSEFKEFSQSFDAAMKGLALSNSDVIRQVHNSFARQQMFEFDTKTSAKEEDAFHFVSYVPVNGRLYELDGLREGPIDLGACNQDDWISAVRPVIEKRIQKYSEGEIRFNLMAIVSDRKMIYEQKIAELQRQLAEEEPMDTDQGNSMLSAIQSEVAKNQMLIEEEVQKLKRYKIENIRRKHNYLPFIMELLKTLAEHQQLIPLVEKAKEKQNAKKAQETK
#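 Material: human UCH37 enzyme supplied as purified proteasome complex. Measure: % inhibition of Ub-AMC cleavage fluorescence. Medium: pH 7.4 Tris-HCl (50 mM) with ovalbumin, ATP-MgCl2, DTT. Times: 30 min preincubation with enzyme, 25 min cleavage at room temperature. Detection: AMC fluorescence intensity at 355/460 nm.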
# SUMO Mot1 rescue: SUMOylation pathway inhibition by Mot1-301 growth rescue; S. cerevisiae Mot1-301 growth rescue, ATP luminescence, 38.5C; percent above DMSO median, 100 means doubled; growth rescue, % at 18.8 µM; 1% of 320,000 active;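 active = every valid replicate shows activation above 250% relative to neutral control wells; inactive = the rest, any valid replicate at or below 250%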;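 also: OY570 slx delta 5 strain wells were the positive control but not used for scaling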
# Efflux pump inh: inhibitors of Candida antifungal efflux pumps expressed in yeast | S. cerevisiae Candida pump triplex, Nile Red efflux | inhibition, % at 10 µM | 0.44% of 330,000 active;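 active = plate passing quality check with inhibition over a set limit, or well fluorescence over plate mean plus 4 SD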;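 also: Nile Red retained in pooled yeast measured as flow cytometry median fluorescence; 0% = buffer negative control and 100% = Enniatin B positive control; higher means more Nile Red kept so more efflux inhibition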
# Numbers without * were called inactive; i = inactive; · = no result shown; + = active, no number.
SMILES,RTF Ca sens act,RTF Ca sens inh,ARNT TACC3 PPI,UCH37 inh,SUMO Mot1 rescue,Efflux pump inh
O=C(CCN1C(=O)/C(=C/c2ccccc2)SC1=S)NNC(=O)c1cccnc1,35*,-43,-3,·,44,0
COc1ccc(N2C(=O)CC(NNc3ncc(Cl)cc3Cl)C2=O)cc1 (stereo not drawn),-2,-5,68*,-1,·,0
COc1ccc(C(C)=NN2C(C)CCCC2C)c(OC)c1 (stereo not drawn),·,·,·,1,·,·
O=[N+]([O-])c1ccc(O)c(/C=N/Nc2ccccn2)c1,3,0,61*,·,0,0
COc1cccc(C=Nn2c(C3CCCCC3)n[nH]c2=S)c1O,·,·,·,7,·,·
CN(Cc1c(C(=O)NN=Cc2cccc(O)c2)nnn1-c1nonc1N)C1CCCCC1,·,·,·,-9,·,·
Cc1ccc(CN2CCN(N=C/C=C/c3ccccc3[N+](=O)[O-])CC2)cc1,·,·,·,5,·,·
COC(=O)c1ccc2[nH]c(CO)c(-c3ccccc3)c2c1,-8,6,0,2,354,0
CN1\C(=C/C=C/C=C/C=[N+](C)C)C(C)(C)c2ccccc21,218*,-411,-2,8,·,·
Cc1cccc(C=NNC(=O)c2ccncc2)n1,·,·,·,3,·,·
CCCC1C2CN(C(C)C)CC=C2C(C#N)=C(N)C1(C#N)C#N (stereo not drawn),52*,-52,·,-29,4,0
COc1cc(/C=N/Nc2ccc(C(F)(F)F)cn2)ccc1O,-3,-8,4,·,+,0
O=[N+]([O-])c1ccc(Cl)c(C=NN2CCN(Cc3ccccc3Cl)CC2)c1,·,·,·,3,·,·
COc1cccc(-c2sc3ccc(OC)cc3c2-c2ccc(O)cc2)c1,4,-5,·,·,-1,0
Cc1nn(-c2ccccc2)c(C)c1C=NNC(=O)c1ccccc1O,·,·,·,-12,·,·
O=C(CON=Cc1ccccc1OC(F)F)N1CCc2ccccc21,·,·,·,1,·,·
O=C(NC(=S)N1CCCCC1)c1cccnc1,5,-21,-2,0,344*,0
CCOC(=O)c1c(NC(=O)CNCC(O)CO)sc(C)c1C (stereo not drawn),-1,0,2,-19,295*,0
COc1ccc(N=Nc2nc3cc(Br)c(Br)cc3n2C)c(OC)c1,47*,-42,-7,6,-12,0
CCOC(=O)C1=C(COC(=O)c2ccc([N+](=O)[O-])o2)NC(=O)NC1C (stereo not drawn),-2,3,28,21*,4,0
Cc1cc(C(=O)N/N=C/c2cc([N+](=O)[O-])ccc2O)c2ccccc2n1,-1,3,76*,·,-3,0
CC(=O)N(NC(=O)c1ccccc1Cl)C1CC(=O)N(c2ccc(C)cc2)C1=O (stereo not drawn),5,-2,47*,1,42,0
CC(C)(C)c1cc[n+](-c2[nH]c(=O)sc2/C=N/NC([S-])=Nc2ccccc2)cc1,81*,-127,-1,·,17,0
COc1cccc(/C=N/NC(=O)c2cnccn2)c1O,-4,2,58*,·,13,0
CN(C)CCOc1ccc(-c2c(-c3ccsc3)sc3ccccc23)cc1,-5,6,14,·,-19,0
SMILES,RTF Ca sens act,RTF Ca sens inh,ARNT TACC3 PPI,UCH37 inh,SUMO Mot1 rescue,Efflux pump inh
CCc1ccc2c(c1)CCCN2C(=O)c1ccccc1C(=O)O,1,-4,49*,-1,94,0
C/C(=C\C(=O)c1ccc(Cl)cc1)Nc1ccc(N2CCOCC2)cc1,-1,-1,4,6,-1,0
CCN(C(C)=O)c1cnc(C=NNC(N)=S)c2ccccc12,-6,-5,86*,·,·,·
COc1ccc(C(C(=O)NC2CCCCC2)N(C(=O)CCl)c2cccc(Cl)c2)cc1 (stereo not drawn),2,-3,-7,4,328*,0
Cc1nn(Cc2c(F)c(F)c(F)c(F)c2F)c(C)c1NC(=O)c1nn(C)c(C)c1Br,47*,2,-2,-1,4,-2
S=C(NN=Cc1ccc(Cl)c(Cl)c1)Nc1ccccc1Cl,·,·,·,6,·,·
Cc1cccc(C=NNc2ccc3ccccc3n2)c1,·,·,·,-9,·,·
CCOC(=O)c1cc2c(c(-c3cccc(-c4cccc(OC)c4)c3)n1)[C@@H](CCO)N(S(=O)C(C)(C)C)C2 (stereo partly drawn),·,·,55*,·,·,·
C1=C(c2sc3ccccc3c2-c2ccc(OCCN3CCOCC3)cc2)CCCC1,9,-13,5,·,62,0
C=CC[C@@H]1C=C(C)C[C@H](C)C[C@H](OC)[C@H]2O[C@@](O)(C(=O)C(=O)N3CCCC[C@H]3C(=O)O[C@H](/C(C)=C/[C@@H]3CC[C@@H](O)[C@H](OC)C3)[C@H](C)[C@@H](O)CC1=O)[C@H](C)C[C@@H]2OC,·,·,·,·,57,1.1*
O=C1N=C(N2CCOCC2)S/C1=C/c1ccc(-c2ccc(F)cc2)o1,6,-14,-3,-3,4,0
C#CCOCCOCCOCCNc1nc(N2CCN(C(=O)C(CCC(=O)O)n3cc(C(N)CC(C)C)nn3)CC2)nc(N2CCN(C(=O)C(Cc3cc4ccccc4[nH]3)n3cc(C(N)Cc4ccc(O)cc4)nn3)CC2)n1 (stereo not drawn),8,4,46*,1,-5,0
Cc1ccccc1C(=O)Nc1cccc(C(=O)N/N=C/c2cc(Cl)cc([N+](=O)[O-])c2O)c1,-3,-7,52*,·,18,0
CCCCNC(=O)Cn1c(=O)oc2cc(S(=O)(=O)N3CC(C)CC(C)C3)ccc21 (stereo not drawn),-4,-12,2,6,-4,0
CCN1CCN(Cc2c(O)ccc3c2O/C(=C\c2ccc(C)cc2)C3=O)CC1,29,-32,11,-89,-5,0
O=C1CCNc2ccc(-c3ccccc3)cc21,64*,-71,-7,-24,-6,0
COc1ccc(-c2nnc(SCC(=O)NCc3cccs3)n2C)cc1,6,-8,19,7,59,0
Cc1cc(C)c(S(=O)(=O)NCc2ccc3c(c2)OCO3)cc1C,3,-10,-2,5,13,0
CC(=O)OC[C@H]1O[C@H](CC=NOC[C@@H](O)[C@H]2O[C@@H]3OC(C)(C)O[C@@H]3[C@H]2O)C=C[C@@H]1OC(C)=O,·,·,·,1,·,·
Cc1cc2oc(=O)c(CC(=O)NCCCO)c(C)c2c2occ(C(C)(C)C)c12,-3,-3,0,-216,-12,0
COCc1cn(CC[C@@H]2CC[C@@H](NC(=O)c3ccc(F)cc3)[C@@H](CO)O2)nn1,·,·,-7,·,·,·
CN1/C(=C\C=C2/SC(=S)N(CC(=O)O)C2=O)C(C)(C)c2ccccc21,773*,i,3,17,-9,0
COc1cccc2c1C(=O)c1c(O)c3c(c(O)c1C2=O)C[C@@](O)(C(C)=O)C[C@@H]3O[C@H]1C[C@H](N)[C@H](O)[C@H](C)O1,291*,-334,17,4,·,·
c1ccc(-c2nc3c(ccc4ccccc43)[nH]2)nc1,6,-3,57*,-16,-14,0
C[C@H]1CN([C@@H](C)CO)C(=O)c2cc(N(C)C)ccc2O[C@H]1CN(C)C(=O)Nc1ccc2c(c1)OCO2,·,·,9,·,·,·
O=C(NC1CCCc2c1cnn2-c1ccc(F)cc1F)c1ccccn1 (stereo not drawn),6,-19,3,2,9,0
CN(C)c1ccc(/C=C(\C#N)C(=O)c2ccccc2)cc1,80*,-106,-8,7,-11,1
O=C(NC(C(=O)NN=Cc1cc([N+](=O)[O-])ccc1O)c1n[nH]c(=O)c2ccccc12)c1ccccc1 (stereo not drawn),·,·,·,14,·,·
CCC1CCCC1=NNC(=O)c1ccoc1C (stereo not drawn),·,·,·,3,·,·
